From ChEMBL document CHEMBL3244156, “Analgesic and tranquilizing activity of 5,8-disubstituted 1-tetralone Mannich bases” (1977)
Active and inactive are the calls of the source. No cut-off for these calls is given here.

Tests used:
Mus musculus [1] = experiment: Analgesic activity in mouse at 100 mg/kg, ip after 2 hrs by hot plate assay; assay type: functional; settings: route intraperitoneal
Outline: (§1)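 Mice dropped into a glass cylinder on an aluminum plate held at 57 °C. Timed from foot contact to first hind-foot flick, with a 10-s limit. Observed 0.5 and 2 h after treatment. Value is % of mice failing to react within the limit. At least ten mice per dose.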

Mus musculus [2] = experiment: Analgesic activity in mouse assessed as tail-flick latency period at 100 mg/kg, ip after 2 hrs by tail flick test; assay type: functional; settings: route intraperitoneal
Rattus norvegicus [3] = experiment: Analgesic activity in rat assessed as median foot shock required to elicit flinch-jump at 32 mg/kg, ip after 2 hrs; assay type: functional; settings: route intraperitoneal
Outline: (§2)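 Series given just before and 0.5 and 2 h after ip dosing. Flinch, squeak and jump were scored. Value is the median shock (mA) that elicits a jump. At least five rats per dose.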

Rattus norvegicus [4] = experiment: Neuroleptic activity in ip dosed rat assessed as drug required for blocking discriminated jump-out avoidance behavior in after 1 hr; assay type: functional
Outline: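 Rats trained in discriminated jump-out avoidance and tested 1 h after dosing. Value is an estimated ED50 for blocking avoidance.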

Canis familiaris [5] = experiment: Analgesic activity in dog assessed as rippling of skin at 10 mg/kg, po after 2 hrs by radiant heat assay; assay type: functional, Canis lupus familiaris
Outline: (§3)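 Dogs held in a harness with a shaved mid-back patch placed under a concealed radiant heat source. Endpoint is the latency from heat onset to skin "rippling". Baseline latency measured in each dog, then retested at 0.5 and 2 h after dosing. Result expressed as % of control.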

Mus musculus [6] = experiment: Neuroleptic activity in ip dosed mouse assessed as inhibition of amphetamine-induced mortality; assay type: functional
Outline: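 Aggregated mice in groups of ten given amphetamine. Value is an ED50 estimate for blocking lethality, bracketed between a dose where <5/10 died and a dose where >5/10 died.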

Mus musculus [7] = experiment: Analgesic activity in mouse at 32 mg/kg, ip after 2 hrs by hot plate assay; assay type: functional; settings: route intraperitoneal; outline: as §1
Rattus norvegicus [8] = experiment: Analgesic activity in rat assessed as median foot shock required to elicit flinch-jump at 10 mg/kg, ip after 2 hrs; assay type: functional; settings: route intraperitoneal; outline: as §2
Mus musculus [9] = experiment: Analgesic activity in mouse assessed as tail-flick latency period at 32 mg/kg, ip after 2 hrs by tail flick test; assay type: functional; settings: route intraperitoneal
Rattus norvegicus [10] = organism: Rattus norvegicus; experiment: Induction of tolerance development in rat assessed as median foot shock required to elicit flinch-jump; assay type: functional, organism-based
Rattus norvegicus [11] = experiment: Analgesic activity in ip dosed rat assessed as median foot shock required to elicit flinch-jump in presence of naloxone; assay type: functional, organism-based
Rattus norvegicus [12] = organism: Rattus norvegicus; experiment: Induction of cross-tolerance development in rat assessed as median foot shock required to elicit flinch-jump in presence of morphine; assay type: functional, organism-based
Canis familiaris [13] = experiment: Analgesic activity in dog assessed as rippling of skin at 5 mg/kg, ip after 2 hrs by radiant heat assay; assay type: functional, Canis lupus familiaris; settings: route intraperitoneal; outline: as §3
Rattus norvegicus [14] = experiment: Analgesic activity in rat assessed as median foot shock required to elicit flinch-jump at 17.8 mg/kg, po after 2 hrs; assay type: functional
Canis familiaris [15] = experiment: Analgesic activity in dog assessed as rippling of skin at 5 mg/kg, po after 2 hrs by radiant heat assay; assay type: functional, Canis lupus familiaris; outline: as §3

SMILES	Activity (Mus musculus [1])	Activity (Mus musculus [2])	Activity (Rattus norvegicus [3])	further results
CCOc1ccc(Cl)c2c1CCC(CN1CCCC1)C2=O.Cl (configuration not stated)	30%	60%	0.6 mA	–
COc1ccc(OC)c2c1CCC(CN(C)C)C2=O.Cl (configuration not stated)	10%	0%	0.6 mA	–
COc1cccc2c1CCC(CN1CCCC1)C2=O.Cl (configuration not stated)	0%	0%	0.8 mA	–
COc1ccc(OC)c2c1CCC(CN1CCCC1)C2=O.Cl (configuration not stated)	0%	0%	1.2 mA	–
COc1cccc2c1CCC(CN1CCOCC1)C2=O.Cl (configuration not stated)	–	–	0.6 mA	–
COc1cccc2c1CCC(CN1CCCCC1)C2=O.Cl (configuration not stated)	–	–	0.8 mA	–
COc1ccc(C)c2c1CCC(CN1CCCC1)C2=O.Cl (configuration not stated)	12.5%	50%	2.2 mA	–
CCOc1ccc(Cl)c2c1CCC(CN1CCCCC1)C2=O.Cl (configuration not stated)	33%	33%	0.6 mA	–
CN(C)CC1CCc2ccccc2C1=O.Cl (configuration not stated)	10%	0%	1.2 mA	ED50 (Rattus norvegicus [4]): > 10 mg/kg; Activity (Canis familiaris [5]): 70%; ED50 (Mus musculus [6]): 32 mg/kg
COc1ccc(Cl)c2c1C(C)CC(CN1CCOCC1)C2=O.Cl (configuration not stated)	30%	40%	0.8 mA	–
COc1ccc(C)c2c1CCC(CN1CCCCC1)C2=O.Cl (configuration not stated)	–	–	>2.2 mA	Activity (Mus musculus [7]): 40%; Activity (Rattus norvegicus [8]): 2.2 mA; Activity (Mus musculus [9]): 30%
COc1ccc(OC)c2c1CCC(CN1CCCCC1)C2=O.Cl (configuration not stated)	0%	22%	2.2 mA	–
COc1ccc(F)c2c1CCC(CN1CCOCC1)C2=O.Cl (configuration not stated)	30%	10%	1.2 mA	–
COc1ccc(Cl)c2c1CC(CN1CCOCC1)C2=O.Cl (configuration not stated)	0%	0%	0.6 mA	–
COc1ccc(Cl)c2c1CCC(CN1CCCC1)C2=O.Cl (configuration not stated)	30%	0%	>2.2 mA	Activity (Rattus norvegicus [10]): inactive; Activity (Rattus norvegicus [11]): Active; Activity (Rattus norvegicus [8]): 1.2 mA; ED50 (Rattus norvegicus [4]): > 178 mg/kg; Activity (Canis familiaris [5]): 160%; ED50 (Mus musculus [6]): 10 mg/kg; Activity (Rattus norvegicus [12]): inactive
COc1ccc(Cl)c2c1CC(CN(C)C)C2=O.Cl (configuration not stated)	20%	30%	0.6 mA	–
COc1ccc(Cl)c2c1CCC(CN1CCC(c3ccccc3)CC1)C2=O.Cl (configuration not stated)	20%	10%	>2.2 mA	Activity (Rattus norvegicus [8]): 2.2 mA
COc1ccc(Cl)c2c1CCC(C(C)N1CCCCC1)C2=O.Cl (configuration not stated)	20%	0%	0.6 mA	–
COc1ccc(Cl)c2c1CCC(C)(CN1CCOCC1)C2=O.Cl (configuration not stated)	–	–	0.6 mA	–
COc1ccc(Cl)c2c1CCC(CN1CCCCCC1)C2=O.Cl (configuration not stated)	0%	0%	1.2 mA	–
C=CCNCC1CCc2c(OC)ccc(Cl)c2C1=O.Cl (configuration not stated)	–	–	>2.2 mA	Activity (Mus musculus [7]): 0%; Activity (Rattus norvegicus [8]): 2.2 mA; Activity (Mus musculus [9]): 0%
COc1ccc(OC)c2c1CCC(CN1CCOCC1)C2=O.Cl (configuration not stated)	10%	0%	0.6 mA	–
CCOc1ccc(Cl)c2c1CCC(CN1CCOCC1)C2=O.Cl (configuration not stated)	10%	20%	2.2 mA	–
CN1CCN(CC/C=C2/c3ccccc3Sc3ccc(S(=O)(=O)N(C)C)cc32)CC1 [THIOTHIXENE]	–	–	–	ED50 (Rattus norvegicus [4]): 3.2 mg/kg; ED50 (Mus musculus [6]): 0.32 mg/kg
COc1ccc(F)c2c1CCC(CN1CCCC1)C2=O.Cl (configuration not stated)	50%	0%	1.2 mA	–
COc1ccc(Cl)c2c1CCC(CN(C)C)C2=O.Cl (configuration not stated)	0%	10%	2.2 mA	ED50 (Rattus norvegicus [4]): > 178 mg/kg; Activity (Canis familiaris [5]): 130%; ED50 (Mus musculus [6]): 32 mg/kg
CCc1c(C)[nH]c2c1C(=O)C(CN1CCOCC1)CC2 (configuration not stated) [MOLINDONE]	–	–	–	ED50 (Rattus norvegicus [4]): 3.2 mg/kg; ED50 (Mus musculus [6]): 3.2 mg/kg
CCOC1(c2ccccc2)CCN(CC2CCc3c(OC)ccc(Cl)c3C2=O)CC1.Cl (configuration not stated)	0%	0%	1.2 mA	–

SMILES	Activity (Mus musculus [1])	Activity (Mus musculus [2])	Activity (Rattus norvegicus [3])	further results
COc1ccc(F)c2c1CCC(CN1CCCCC1)C2=O.Cl (configuration not stated)	–	–	1.6 mA	Activity (Mus musculus [7]): 60%; Activity (Mus musculus [9]): 10%
COc1ccc(Cl)c2c1CC(CN1CCCCC1)C2=O.Cl (configuration not stated)	0%	0%	0.6 mA	–
COc1ccc(Cl)c2c1C(C)CC(CN1CCCCC1)C2=O.Cl (configuration not stated)	–	–	1.2 mA	–
CCOC(=O)C1(c2ccccc2)CCN(C)CC1 [MEPERIDINE]	50%	70%	1.2 mA	Activity (Canis familiaris [13]): 150%; ED50 (Rattus norvegicus [4]): 10 mg/kg
COc1ccc(C)c2c1CCC(CN1CCOCC1)C2=O.Cl (configuration not stated)	10%	0%	0.6 mA	–
COc1cccc2c1CCC(CN(C)C)C2=O.Cl (configuration not stated)	0%	0%	1.2 mA	–
COc1ccc(Cl)c2c1CCC(CN1CCC(O)(c3ccccc3)CC1)C2=O.Cl (configuration not stated)	60%	0%	>2.2 mA	Activity (Rattus norvegicus [8]): 1.2 mA
COc1ccc(Cl)c2c1CCC(CNC1CCCCC1)C2=O.Cl (configuration not stated)	–	0%	>2.2 mA	Activity (Rattus norvegicus [8]): 1.2 mA
CCOc1ccc(Cl)c2c1CCC(CN(C)C)C2=O.Cl (configuration not stated)	0%	0%	0.6 mA	–
COc1ccc(Cl)c2c1CCC(CN1CCCCC1)C2=O.Cl (configuration not stated)	0%	0%	>2.2 mA	Activity (Rattus norvegicus [8]): 2.2 mA; ED50 (Rattus norvegicus [4]): 32 mg/kg; Activity (Canis familiaris [5]): 110%; ED50 (Mus musculus [6]): 10 mg/kg
COc1ccc(Cl)c2c1CCC(C)(CN1CCCCC1)C2=O.Cl (configuration not stated)	–	–	0.6 mA	–
COc1ccc(Cl)c2c1CCC(C(c1ccccc1)N1CCOCC1)C2=O.Cl (configuration not stated)	0%	0%	0.6 mA	–
COc1ccc(Cl)c2c1CCC(CN1CCOCC1)C2=O.O=C(O)/C=C\C(=O)O (configuration not stated)	0%	20%	2.2 mA	ED50 (Rattus norvegicus [4]): 0.32 mg/kg; Activity (Canis familiaris [5]): 140%; ED50 (Mus musculus [6]): 32 mg/kg
COc1ccc(Cl)c2c1CCC(C(C)N1CCOCC1)C2=O.Cl (configuration not stated)	0%	0%	0.6 mA	–
Cl.O=C1c2ccccc2CCC1CN1CCCC1 (configuration not stated)	0%	10%	1.2 mA	ED50 (Rattus norvegicus [4]): > 10 mg/kg; Activity (Canis familiaris [5]): 100%; ED50 (Mus musculus [6]): 32 mg/kg
CCOC(=O)N1CCN(CC2CCc3c(OC)ccc(Cl)c3C2=O)CC1.O=C(O)/C=C\C(=O)O (configuration not stated)	0%	0%	0.6 mA	–
Cl.O=C1c2ccccc2CCC1CN1CCOCC1 (configuration not stated)	10%	20%	0.6 mA	ED50 (Rattus norvegicus [4]): > 10 mg/kg; Activity (Canis familiaris [5]): 90%; ED50 (Mus musculus [6]): 32 mg/kg
COc1ccc(Cl)c2c1CCC(C(c1ccccc1)N1CCCCC1)C2=O.Cl (configuration not stated)	30%	0%	0.6 mA	–
CCC(=O)O[C@](Cc1ccccc1)(c1ccccc1)[C@H](C)CN(C)C [PROPOXYPHENE]	30%	70%	–	Activity (Rattus norvegicus [14]): 1.2%; Activity (Canis familiaris [15]): 100%
CCN(CC)CC1CCc2c(OC)ccc(Cl)c2C1=O.O=C(O)/C=C\C(=O)O (configuration not stated)	20%	0%	0.6 mA	–
COc1ccc(C)c2c1CCC(CN(C)C)C2=O.Cl (configuration not stated)	–	–	0.6 mA	–
Cl.O=C1c2ccccc2CCC1CN1CCCCC1 (configuration not stated)	0%	0%	0.8 mA	ED50 (Rattus norvegicus [4]): > 32 mg/kg; ED50 (Mus musculus [6]): > 100 mg/kg
COc1ccc(Cl)c2c1CC(CN1CCCC1)C2=O.Cl (configuration not stated)	0%	0%	0.6 mA	–
COc1ccc(F)c2c1CCC(CN(C)C)C2=O.Cl (configuration not stated)	50%	0%	0.6 mA	–
CNCC1CCc2c(OC)ccc(Cl)c2C1=O.Cl (configuration not stated)	10%	0%	>2.2 mA	Activity (Rattus norvegicus [8]): 1.2 mA
CCNCC1CCc2c(OC)ccc(Cl)c2C1=O.Cl (configuration not stated)	–	–	>2.2 mA	Activity (Mus musculus [7]): 40%; Activity (Rattus norvegicus [8]): 2.2 mA; Activity (Mus musculus [9]): 0%
CN(C)CCCN1c2ccccc2Sc2ccc(Cl)cc21 [CHLORPROMAZINE]	–	–	–	ED50 (Rattus norvegicus [4]): 3.2 mg/kg; ED50 (Mus musculus [6]): 1 mg/kg
